# According to ChEMBL document CHEMBL4316616, “Efficacy of TLR7 agonistic imidazoquinoline as immunochemotherapeutic agent against P. Berghei ANKA infected rodent host” (Bioorg Med Chem Lett, 2019):
# Active and inactive are the calls of the source. The rule behind the calls is not given here.
# Key:
# [1] = test system: Plasmodium berghei; test: Antiparasitic activity against Plasmodium berghei ANKA infected in Laca mouse assessed as reduction in CD8+ cell level in brain at 10 mg/kg, po administered for 4 days measured on day 10 by flow cytometry; type: functional, organism-based
# [2] = test system: Plasmodium berghei; test: Antiparasitic activity against Plasmodium berghei ANKA infected in Swiss albino mouse assessed as reduction in parasitemia at 10 mg/kg, po by Peter's 4 day test; type: functional; set-up: scale not given: the % may be the effect or the level left
# [3] = test system: Plasmodium berghei; test: Antiparasitic activity against Plasmodium berghei ANKA infected in Laca mouse assessed as reduction in parasitemia at 10 mg/kg, po administered for 4 days measured up to day 15 by Giemsa-staining based assay; type: functional, organism-based
# [4] = test system: Plasmodium berghei; test: Antimalarial activity against Plasmodium berghei ANKA infected in Swiss albino mouse assessed as reduction in parasitemia at 25 mg/kg, po for 4 days dosed 2 hrs post infection and measured 5 days post infection by Giemsa staining based Peter's 4 day test; type: functional; set-up: scale not given: the % may be the effect or the level left
# [5] = test system: Plasmodium berghei; test: Antiparasitic activity against Plasmodium berghei ANKA infected in Laca mouse assessed as increase in serum IL-12 level at 10 mg/kg, po administered for 4 days measured on day 10 by sandwich ELISA; type: functional, organism-based
# [6] = test system: Plasmodium berghei; test: Antiparasitic activity against Plasmodium berghei ANKA infected in Laca mouse assessed as reduction in CD4+ cell level in brain at 10 mg/kg, po administered for 4 days measured on day 10 and 21 by flow cytometry; type: functional, organism-based
# [7] = test system: Plasmodium berghei; test: Antiparasitic activity against Plasmodium berghei ANKA infected in Laca mouse assessed as increase in CD3+ cell level in spleen at 10 mg/kg, po administered for 4 days measured on day 10 by flow cytometry; type: functional, organism-based
# [8] = Toxicity in Laca mouse infected with Plasmodium berghei ANKA assessed as death at 10 mg/kg, po administered for 4 days measured on day 21; type: organism-based; settings: in vivo, 96 h
# How it was run: (§1)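 Groups of 6 mice, infected i.p. on D0 with 1x10⁶ P. berghei ANKA parasitized RBCs. Chloroquine 10 mg/kg given orally in 0.2 mL/mouse daily D0–D3. Infected PBS-dosed and uninfected controls were included. Mice were followed for survival, with parasitemia checked on Giemsa-stained thin blood smears of individual mice.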
# [9] = test system: Plasmodium berghei; test: Antiparasitic activity against Plasmodium berghei ANKA infected in Laca mouse assessed as parasitemia at 10 mg/kg, po administered for 4 days measured on day 17 by Giemsa-staining based assay; type: functional
# [10] = test system: Plasmodium berghei; test: Antiparasitic activity against Plasmodium berghei ANKA infected in Laca mouse assessed as parasitemia at 10 mg/kg, po administered for 4 days measured on day 21 by Giemsa-staining based assay; type: functional
# [11] = test system: Plasmodium berghei; test: Antiparasitic activity against Plasmodium berghei ANKA infected in Laca mouse assessed as decrease in serum TNFalpha level at 10 mg/kg, po administered for 4 days measured on day 10 by sandwich ELISA; type: functional, organism-based
# [12] = test system: Plasmodium berghei; test: Antiparasitic activity against Plasmodium berghei ANKA infected in Laca mouse assessed as increase in serum IL-27 level at 10 mg/kg, po administered for 4 days measured on day 10 by sandwich ELISA; type: functional, organism-based
# [13] = test system: Plasmodium berghei; test: Antiparasitic activity against Plasmodium berghei ANKA infected in Laca mouse assessed as increase in IFN-gamma level in serum at 10 mg/kg, po administered for 4 days measured on day 10 by sandwich ELISA
# [14] = test system: Plasmodium berghei; test: Antiparasitic activity against Plasmodium berghei ANKA infected in Laca mouse assessed as increase in Treg cell level in brain at 10 mg/kg, po administered for 4 days measured on day 10 by flow cytometry; type: functional, organism-based
# [15] = test system: Plasmodium berghei; test: Antiparasitic activity against Plasmodium berghei ANKA infected in Laca mouse assessed as reduction in CD3+ cell level in brain at 10 mg/kg, po administered for 4 days measured on day 10 by flow cytometry; type: functional, organism-based
# [16] = test system: Plasmodium berghei; test: Antiparasitic activity against Plasmodium berghei ANKA infected in Laca mouse assessed as increase in serum IL-10 level at 10 mg/kg, po administered for 4 days measured on day 10 by sandwich ELISA; type: functional, organism-based
# [17] = Toxicity in Laca mouse infected with Plasmodium berghei ANKA assessed as death at 10 mg/kg, po administered for 4 days measured after 21 days; type: organism-based; settings: in vivo, 504 h; how it was run: as §1
compound,measurement,setting,value
CCN(CC)CCCC(C)Nc1ccnc2cc(Cl)ccc12 (configuration not stated) [CHLOROQUINE],Activity,[1],Active
same,Activity,[2],58.3%
same,Activity,[3],Active
same,Activity,[4],89.04%
same,Activity,[5],Active
same,Activity,[6],Active
same,Activity,[7],Active
same,Activity,[8],Toxic
same,Activity,[9],5.99%
same,Activity,[10],10.76%
same,Activity,[11],Active
same,Activity,[12],Active
same,Activity,[13],Active
same,Activity,[14],Active
same,Activity,[15],Active
same,Activity,[16],Active
same,Activity,[17],Toxic
